The results in this text go back to ChEMBL document CHEMBL1275350, “First in class, potent, and orally bioavailable NADPH oxidase isoform 4 (Nox4) inhibitors for the treatment of idiopathic pulmonary fibrosis” (J Med Chem, 2010).

As usually defined, the Ki is the dissociation constant of the complex between target and ligand, obtained from inhibition or displacement. As usually defined, the microsomal CLint is the capacity of the preparation to metabolise the compound, expressed as a volume cleared per time. By Papp is commonly meant the rate of passage across a membrane or cell layer, normalised by area and donor concentration. Usually AUC(0-inf) stands for total exposure, with the tail of the curve extrapolated. Lower therefore signals less exposure. By bioavailability is commonly meant the share of a dose that reaches the circulation, judged against a reference dose that is usually intravenous. A lower bioavailability goes with little systemic uptake. By Cmax is commonly meant the maximum level reached in the sampled fluid or tissue. In general, Tmax refers to the time at which the peak concentration occurs. The term half-life denotes how long it takes for the measured level to halve. A low value points to rapid decline. By CL/F is commonly meant the apparent clearance, not corrected for the fraction that reaches the circulation. A word on the clearance: it is a measure of how efficiently the substance is removed, as volume per time. One may read the IC50 as the concentration that inhibits the measured activity by half. Lower therefore signals inhibition by little substance.

One data set concerns the target T1, NADPH oxidase 4 (Homo sapiens, UniProt Q9NPH5).
T1 sequence (Q9NPH5 whole entry): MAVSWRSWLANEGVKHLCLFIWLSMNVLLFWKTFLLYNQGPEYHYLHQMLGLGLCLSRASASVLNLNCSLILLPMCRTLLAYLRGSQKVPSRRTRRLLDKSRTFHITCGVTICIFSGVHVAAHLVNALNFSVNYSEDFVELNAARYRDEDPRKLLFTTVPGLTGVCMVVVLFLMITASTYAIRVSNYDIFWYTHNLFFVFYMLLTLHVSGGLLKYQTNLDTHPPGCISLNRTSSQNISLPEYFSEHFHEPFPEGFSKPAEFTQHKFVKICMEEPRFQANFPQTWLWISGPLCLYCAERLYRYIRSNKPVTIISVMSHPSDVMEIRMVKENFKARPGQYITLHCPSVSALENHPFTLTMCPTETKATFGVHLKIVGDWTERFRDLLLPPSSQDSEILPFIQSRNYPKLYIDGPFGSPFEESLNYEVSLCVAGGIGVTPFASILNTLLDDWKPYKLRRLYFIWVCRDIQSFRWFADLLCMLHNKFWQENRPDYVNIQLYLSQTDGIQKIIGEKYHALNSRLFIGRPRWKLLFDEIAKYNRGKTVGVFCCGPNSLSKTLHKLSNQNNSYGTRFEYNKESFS
Description: Inhibition of human NOX4 overexpressed in T-REx-293 cell membrane assessed as ROS production by cell free assay in presence of NADPH. As to conditions: in the assay text read “T-REx-293 cell membrane” for “human PMN cell membrane”. The gist of the method:
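hNOX4 T-REx-293 cells induced with tetracycline (1 μg/mL, 24 h), sonicated in sucrose/NaCl/EGTA PBS buffer pH 7.4, membranes taken from a sucrose gradient. NADPH-triggered ROS measured by Amplex Red/HRP in PBS, with compound at 1 nM–100 μM, 20 min at 37 °C. Ki by Cheng-Prusoff from ≥3 triplicate experiments.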

A short description of data set [1]: Intrinsic clearance in Sprague-Dawley rat liver microsomes assessed per mg of protein at 0.5 uM. In kind it is ADME, Microsome. An outline of the steps:
(§1)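 Phase I stability assay in pooled liver microsomes (human: male and female; rat: male Sprague-Dawley). Microsomes at 0.5 mg/mL final in 0.1 M phosphate pH 7.4. Compound 0.5 μM final, 0.25% DMSO. Preincubated at 37 °C, reaction started with 1 mM NADPH. Sampled at 0, 5, 15, 30 and 45 min, with a 45 min minus-NADPH control. Methanol quench with internal standard, LC/MS-MS, intrinsic clearance calculated.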
(Liver microsomes are a subcellular fraction often used to study metabolism.)

Data set [2] in a line: Permeability across human Caco-2 cell membrane at 10 uM after 2 hrs. In kind it is ADME, cell-based. An outline of the steps:
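Caco-2 monolayers grown 20 days in DMEM, used when TEER >800 Ω·cm2. Dosed at 10 μM final in HBSS pH 6.5 with 1% DMSO, apical-to-basolateral and basolateral-to-apical. Incubated 2 h at 37 °C, both compartments sampled, LC-MS/MS with five-point calibration. Papp = (dQ/dt)/(C0A).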
For orientation: Caco-2 monolayers are a common model of the intestinal barrier.

A short description of data set [3]: Intrinsic clearance in human liver microsomes assessed as per mg of protein at 0.5 uM. The format is ADME, Microsome. An outline of the steps:
as §1

Data set [4] can be described thus: AUC (infinity) in Sprague-Dawley rat at 10 mg/kg, po. Also noted: time infinity, dose 10 mg/kg, route oral. In kind it is ADME, organism-based. The note with it: plasma. The gist of the method:
(§2)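 Parallel design with six male rats: three given 5 mg/kg iv in EDPW (10% EtOH, 10% DMA, 30% PG, 50% water), three given 10 mg/kg orally in aqueous 0.5% CMC with 0.25% Tween 20. Carotid cannula blood sampled up to 24 h. Plasma levels by LC/MS/MS (LLOQ 1.00 ng/mL). Noncompartmental analysis.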

The nature of data set [5]: Oral bioavailability in Sprague-Dawley rat at 10 mg/kg. The format is ADME, organism-based. The note with it: in vivo. An outline of the steps: (§3)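 Parallel design in male rats, three per group. Group 1: 5 mg/kg iv in EDPW (10% EtOH, 10% DMA, 30% PG, 50% water). Group 2: 10 mg/kg oral in aqueous 0.5% CMC with 0.25% Tween 20. Carotid cannula blood drawn up to 24 h. Plasma measured by LC/MS/MS (LLOQ 1.00 ng/mL), noncompartmental analysis.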

Data set [6] is described as follows: Cmax in Sprague-Dawley rat at 10 mg/kg, po. The format is ADME, organism-based. The arrangement: dose 10 mg/kg, route oral. The note with it: in vivo. An outline of the steps:
as §2

Data set [7] in a line: Tmax in Sprague-Dawley rat at 10 mg/kg, po. The format is ADME, organism-based. Also noted: dose 10 mg/kg, route oral. The note with it: in vivo. An outline of the steps:
as §3

The nature of data set [8]: Half life in Sprague-Dawley rat at 10 mg/kg, po. The format is ADME, organism-based. Also noted: dose 10 mg/kg, route oral. The note with it: in vivo. An outline of the steps: as §2
Data set [9] can be described thus: AUC (infinity) in Sprague-Dawley rat at 5 mg/kg, iv. Also noted: time infinity, dose 5 mg/kg, route intravenous. In kind it is ADME, organism-based. The note with it: plasma. The gist of the method:
as §2

Data set [10] can be described thus: Cmax in Sprague-Dawley rat at 5 mg/kg, iv. The note with it: in vivo. The arrangement: dose 5 mg/kg, route intravenous. In kind it is ADME, organism-based. The gist of the method: as §2
Data set [11] is described as follows: Clearance in Sprague-Dawley rat at 10 mg/kg, po. In kind it is ADME, organism-based. The arrangement: dose 10 mg/kg, route oral. As to conditions: in vivo. The gist of the method:
as §2

Data set [12] is described as follows: Clearance in Sprague-Dawley rat at 5 mg/kg, iv. As to conditions: in vivo. The arrangement: dose 5 mg/kg, route intravenous. In kind it is ADME, organism-based. An outline of the steps: as §2
A short description of data set [13]: Volume of distribution at steady state in Sprague-Dawley rat at 5 mg/kg, iv. In kind it is ADME, organism-based. Also noted: dose 5 mg/kg, route intravenous. As to conditions: in vivo, read-out: Vdss. An outline of the steps: as §3
Another data set has as its target Cytochrome P450 2C8 (Homo sapiens, UniProt P10632). Description: Inhibition of human CYP2C8. In kind it is ADME. The gist of the method: (§4)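 Recombinant human CYP isoforms with isoform-specific probe substrates and NADPH. Compound at 0.1–25 μM, final DMSO 0.3%. Metabolites measured by mass spectrometry, except CYP1A2, which used a fluorescent metabolite. IC50 derived from the decrease in metabolite formation compared with vehicle control.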

A further data set concerns the target Cytochrome P450 2C19 (Homo sapiens, UniProt P33261). Nature of the data set: Inhibition of human CYP2C19. In kind it is ADME. An outline of the steps: as §4
The target of another data set is Cytochrome P450 3A4 (Homo sapiens, UniProt P08684). Description: Inhibition of human CYP3A4. In kind it is ADME. An outline of the steps: as §4
Another data set deals with Cytochrome P450 2C9 (Homo sapiens, UniProt P11712). Description: Inhibition of human CYP2C9. The format is ADME. The gist of the method: as §4
Data set [14] is described as follows: Half life in Sprague-Dawley rat at 5 mg/kg, iv. In kind it is ADME, organism-based. The arrangement: dose 5 mg/kg, route intravenous. As to conditions: in vivo. An outline of the steps:
as §2

Chain of Cytochrome P450 2C9 (P11712 whole entry): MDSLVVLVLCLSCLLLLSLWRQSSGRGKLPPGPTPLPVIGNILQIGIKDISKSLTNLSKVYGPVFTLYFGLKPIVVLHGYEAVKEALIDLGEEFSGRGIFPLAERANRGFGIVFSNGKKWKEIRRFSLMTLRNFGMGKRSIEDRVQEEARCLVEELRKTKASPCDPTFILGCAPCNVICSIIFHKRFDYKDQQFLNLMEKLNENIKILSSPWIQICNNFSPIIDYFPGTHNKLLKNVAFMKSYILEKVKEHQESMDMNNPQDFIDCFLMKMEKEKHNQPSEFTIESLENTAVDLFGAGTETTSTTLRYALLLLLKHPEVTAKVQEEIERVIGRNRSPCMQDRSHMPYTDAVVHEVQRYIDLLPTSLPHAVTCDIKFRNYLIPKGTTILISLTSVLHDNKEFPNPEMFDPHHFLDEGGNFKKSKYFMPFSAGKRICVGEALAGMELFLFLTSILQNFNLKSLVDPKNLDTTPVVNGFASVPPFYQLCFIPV
Chain of Cytochrome P450 2C19 (P33261 whole entry): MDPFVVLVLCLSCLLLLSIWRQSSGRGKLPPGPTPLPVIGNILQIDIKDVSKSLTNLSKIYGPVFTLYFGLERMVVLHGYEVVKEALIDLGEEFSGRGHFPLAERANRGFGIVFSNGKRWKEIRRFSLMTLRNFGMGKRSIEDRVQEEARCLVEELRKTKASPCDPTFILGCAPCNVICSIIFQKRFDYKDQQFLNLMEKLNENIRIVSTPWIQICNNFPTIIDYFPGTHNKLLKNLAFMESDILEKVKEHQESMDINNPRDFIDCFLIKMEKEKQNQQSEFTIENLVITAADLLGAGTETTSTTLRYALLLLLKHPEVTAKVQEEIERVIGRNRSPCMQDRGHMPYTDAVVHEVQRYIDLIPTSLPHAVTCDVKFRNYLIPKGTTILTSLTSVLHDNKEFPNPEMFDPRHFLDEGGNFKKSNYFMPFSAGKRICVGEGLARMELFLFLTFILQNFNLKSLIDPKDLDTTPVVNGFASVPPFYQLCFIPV
Chain of Cytochrome P450 3A4 (P08684 whole entry): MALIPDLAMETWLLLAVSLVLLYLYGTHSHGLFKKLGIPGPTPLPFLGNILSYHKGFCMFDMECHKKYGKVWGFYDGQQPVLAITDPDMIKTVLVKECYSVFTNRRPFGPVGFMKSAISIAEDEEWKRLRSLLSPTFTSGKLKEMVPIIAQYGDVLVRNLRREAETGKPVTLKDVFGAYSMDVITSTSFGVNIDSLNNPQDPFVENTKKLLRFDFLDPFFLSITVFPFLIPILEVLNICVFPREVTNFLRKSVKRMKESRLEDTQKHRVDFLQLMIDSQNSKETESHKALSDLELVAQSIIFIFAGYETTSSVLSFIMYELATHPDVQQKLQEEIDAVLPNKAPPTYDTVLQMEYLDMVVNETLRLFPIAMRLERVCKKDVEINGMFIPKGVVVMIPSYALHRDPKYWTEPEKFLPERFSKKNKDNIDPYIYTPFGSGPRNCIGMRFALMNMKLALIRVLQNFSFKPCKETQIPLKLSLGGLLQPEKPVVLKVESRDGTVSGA
Chain of Cytochrome P450 2C8 (P10632 whole entry, canonical isoform): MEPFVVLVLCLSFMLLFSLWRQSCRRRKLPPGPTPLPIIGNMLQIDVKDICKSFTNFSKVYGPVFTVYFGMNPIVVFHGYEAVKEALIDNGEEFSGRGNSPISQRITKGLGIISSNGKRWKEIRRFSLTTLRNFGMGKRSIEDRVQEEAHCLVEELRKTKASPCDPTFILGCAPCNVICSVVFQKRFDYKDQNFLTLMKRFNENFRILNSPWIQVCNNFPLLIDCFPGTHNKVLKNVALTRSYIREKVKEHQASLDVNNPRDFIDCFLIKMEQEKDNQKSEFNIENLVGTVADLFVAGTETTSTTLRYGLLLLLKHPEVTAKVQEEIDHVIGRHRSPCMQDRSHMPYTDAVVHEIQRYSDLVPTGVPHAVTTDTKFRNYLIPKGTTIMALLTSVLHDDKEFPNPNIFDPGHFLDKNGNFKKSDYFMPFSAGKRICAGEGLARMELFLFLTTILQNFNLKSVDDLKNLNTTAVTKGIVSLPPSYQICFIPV

Regarding `COCCn1c(COc2ccc(F)cc2)c2c(=O)n(CCN3CCOCC3)[nH]c2cc1=O`, the Ki on NADPH oxidase 4 is 153 nM. Besides, the intrinsic clearance (microsomal CLint) at 0.5 µM was 45.3 µL/min/mg in data set [1] and 45.1 µL/min/mg in data set [3]. For the same compound, the Papp at 2 h, 10 µM in data set [2] turned out to be 1.4 ×10⁻⁶ cm/s. The AUC(0-inf) in [4] was found to be 109 ng·h/mL; in data set [9] it was 822 ng·h/mL. The bioavailability in data set [5] was found to be 6%. Also, the figures for the Cmax in data set [6] and in data set [10] were 132 ng/mL and 4640 ng/mL, respectively. For the same compound, in data set [7], the Tmax came out at 0.25 h. Also, in [8], the half-life is 2.35 h. The CL/F in data set [11] was 1610 mL/min/kg. In data set [12], this compound had a clearance of 109 mL/min/kg. The Vd in data set [13] stood at 2.95 L/kg.

With `CN(Cc1c2c(=O)n(-c3ccccc3Cl)[nH]c2cc(=O)n1Cc1ccncc1)c1ccccc1`, the Ki at NADPH oxidase 4 was determined as 151 nM. For the same compound, the microsomal CLint at 0.5 µM in [1] is 78 µL/min/mg; in data set [3] it was 76.3 µL/min/mg. This compound also came in with an apparent permeability (Papp) at 2 h, 10 µM in data set [2] of 4.6 ×10⁻⁶ cm/s. The concentration for half-maximal inhibition (IC50) on Cytochrome P450 2C8 was determined as 3600 nM; against Cytochrome P450 2C19 it was 6500 nM; at Cytochrome P450 3A4, 1100 nM; against Cytochrome P450 2C9, 4100 nM.

For the compound `COCCCn1c(CN(C)Cc2ccccc2)c2c(=O)n(-c3ccc(F)cc3Cl)[nH]c2cc1=O`, on NADPH oxidase 4, the Ki worked out at 165 nM. Moreover, the values for the intrinsic metabolic clearance (microsomal CLint) at 0.5 µM in data set [1] and in data set [3] were 248 µL/min/mg and 96.4 µL/min/mg, respectively. This compound displayed a Papp at 2 h, 10 µM in data set [2] of 39.9 ×10⁻⁶ cm/s. For the same compound, the results for the IC50 on Cytochrome P450 2C19 and against Cytochrome P450 2C9 were 13000 nM and 900 nM, respectively.

Regarding `Cn1c(COc2ccc(F)cc2)c2c(=O)n(-c3ccccc3Cl)[nH]c2cc1=O`, the inhibition constant Ki at NADPH oxidase 4 is 114 nM. Also, the results for the microsomal CLint at 0.5 µM in [1] and in [3] were 125 µL/min/mg and 49.3 µL/min/mg, respectively. In addition, the Papp at 2 h, 10 µM in data set [2] turned out to be 35.5 ×10⁻⁶ cm/s. Moreover, the AUC(0-inf) in data set [4] came out at 3630 ng·h/mL; in data set [9], 6530 ng·h/mL. The compound also had a bioavailability in [5] of 28%. For the same compound, the highest concentration (Cmax) came to 558 ng/mL in data set [6] and 30400 ng/mL in data set [10]. Besides, in [7], the Tmax came to 1.17 h. The half-life in [8] is 3.03 h; in [14], 3.47 h. Further, the apparent clearance (CL/F) in data set [11] was 48.7 mL/min/kg. Further, the clearance in [12] is 12.8 mL/min/kg. Besides, the Vd in [13] came out at 0.8 L/kg.
